Legend:
[1] = biological target: T1, Adenosine receptor A1 (Homo sapiens) (UniProt P30542); assay: Potentiation of CCPA-induced displacement of [3H]-DPCPX from human adenosine A1 receptor expressed in CHO cell membranes at 10 uM after 90 mins relative to CCPA-treated control
T1 sequence (whole entry): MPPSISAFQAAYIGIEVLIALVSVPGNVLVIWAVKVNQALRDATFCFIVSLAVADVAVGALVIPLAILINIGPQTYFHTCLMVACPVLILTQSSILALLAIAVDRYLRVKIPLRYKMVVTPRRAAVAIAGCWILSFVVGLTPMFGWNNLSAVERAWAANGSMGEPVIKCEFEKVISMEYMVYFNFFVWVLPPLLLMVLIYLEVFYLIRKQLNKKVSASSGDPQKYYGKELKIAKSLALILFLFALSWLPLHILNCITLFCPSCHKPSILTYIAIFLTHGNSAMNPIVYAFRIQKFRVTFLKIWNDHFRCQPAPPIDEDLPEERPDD
Summary of the method: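 CCPA (0.01 nM–1 µM) competition against [³H]DPCPX in hA1-CHO membranes, with or without compound at 10 µM. Nonspecific binding defined with 1 µM DPCPX. Ki calculated from IC50 by the Cheng-Prusoff equation; CCPA Ki shift given as fold change; three experiments.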

[2] = biological target: T1, Adenosine receptor A1 (Homo sapiens); assay: Potentiation of [3H]CCPA binding to human adenosine A1 receptor expressed in CHO cell membranes at 10 uM after 90 mins relative to [3H]CCPA-treated control
[3] = biological target: T2, Adenosine receptor A3 (Homo sapiens) (UniProt P0DMS8); assay: Displacement of [3H]-MRE-3008-F20 from human adenosine A3 receptor expressed in CHO cell membranes at 10 uM by scintillation counting analysis relative to control
T2 sequence (whole entry): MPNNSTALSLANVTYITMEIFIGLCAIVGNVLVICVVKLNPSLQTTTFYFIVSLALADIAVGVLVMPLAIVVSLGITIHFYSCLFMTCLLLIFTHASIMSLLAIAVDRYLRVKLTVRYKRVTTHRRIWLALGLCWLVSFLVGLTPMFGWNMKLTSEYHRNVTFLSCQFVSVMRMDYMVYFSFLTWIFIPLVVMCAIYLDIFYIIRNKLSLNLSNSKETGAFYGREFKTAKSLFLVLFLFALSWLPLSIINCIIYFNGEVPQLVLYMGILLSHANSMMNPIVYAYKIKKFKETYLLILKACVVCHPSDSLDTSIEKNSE
Summary of the method: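 A3-expressing CHO membranes in 50 mM Tris-HCl, 10 mM MgCl₂, 1 mM EDTA pH 7.4 with 2 nM [³H]MRE-3008-F20. Incubated 120 min at 4 °C. Compound 10 µM in 1% DMSO final. Filtration and scintillation counting; percent inhibition of specific binding.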

[4] = biological target: Adenosine receptor A2a (Homo sapiens) (UniProt P29274); assay: Displacement of [3H]-ZM241385 from human adenosine A2A receptor expressed in CHO cell membranes at 10 uM by scintillation counting analysis relative to control
Summary of the method: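 A2A-expressing CHO membranes, pretreated with adenosine deaminase, in 50 mM Tris-HCl, 10 mM MgCl₂ pH 7.4 with 1 nM [³H]ZM 241385. Incubated 60 min at 4 °C. Compound 10 µM in 1% DMSO final. Filtration and scintillation counting; percent inhibition of specific binding.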

[5] = biological target: T1, Adenosine receptor A1 (Homo sapiens); assay: Displacement of [3H]-DPCPX from human adenosine A1 receptor expressed in CHO cell membranes at 10 uM by scintillation counting analysis relative to control
Summary of the method: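 hA1-CHO membranes, pretreated with adenosine deaminase, in 50 mM Tris-HCl pH 7.4 with 1 nM [³H]DPCPX. Incubated 120 min at 25 °C. Compound 10 µM added from 100-fold DMSO stock, 1% DMSO final. Bound ligand collected on glass-fibre filters and counted by scintillation; percent inhibition of specific binding.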

[6] = biological target: T1, Adenosine receptor A1 (Homo sapiens); assay: Allosteric enhancement of human adenosine A1 receptor expressed in CHO cells assessed as inhibition of forskolin-stimulated cAMP production at 100 nM preincubated for 10 mins followed by forskolin challenge measured after 5 mins by scintillation counting analysis in presence of CCPA relative to control; type: functional, cell-based
Summary of the method: (§1)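 hA1-CHO cells (10⁶ cells/mL) in phosphate buffer with adenosine deaminase 1.0 IU/mL and Ro 20-1724 0.5 mM, preincubated 10 min at 37 °C. Compound added for 10 min, alone or at 100 nM with CCPA 1 pM. Forskolin 1 µM added for 5 min, stopped with cold 6% TCA. cAMP measured by [³H]-cAMP competition protein-binding assay; percent inhibition versus control; three experiments.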

[7] = biological target: T1, Adenosine receptor A1 (Homo sapiens); assay: Allosteric enhancement of human adenosine A1 receptor expressed in CHO cells assessed as inhibition of forskolin-stimulated cAMP production at 10 uM preincubated for 10 mins followed by forskolin challenge measured after 5 mins by scintillation counting analysis relative to control; type: functional, cell-based; summary of the method: as §1

Chain of Adenosine receptor A2a (Homo sapiens) (P29274 whole entry): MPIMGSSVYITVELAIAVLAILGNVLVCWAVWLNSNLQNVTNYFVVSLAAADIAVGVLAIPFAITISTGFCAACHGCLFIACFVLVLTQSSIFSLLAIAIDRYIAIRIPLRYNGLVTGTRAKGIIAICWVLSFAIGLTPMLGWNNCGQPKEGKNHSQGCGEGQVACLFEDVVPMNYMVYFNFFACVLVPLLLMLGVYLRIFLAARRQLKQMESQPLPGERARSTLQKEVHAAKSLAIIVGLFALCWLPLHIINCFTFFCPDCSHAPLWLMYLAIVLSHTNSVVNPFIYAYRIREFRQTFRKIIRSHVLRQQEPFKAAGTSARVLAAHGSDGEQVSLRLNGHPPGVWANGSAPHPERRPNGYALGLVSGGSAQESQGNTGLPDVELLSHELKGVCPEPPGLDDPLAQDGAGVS

Structure (SMILES) | fold change (FC) [1] | fold change (FC) [2] | inhibition [3] [%] | inhibition [4] [%] | inhibition [5] [%] | inhibition [6] [%] | inhibition [7] [%]
CC(C)(C)Cc1c(-c2ccc3c(c2)OCO3)sc(N)c1C(=O)c1ccc(Cl)cc1 | 5.2 | 6.6 | 1 | 1 | 1 | 59 | 61
CC(C)(C)Cc1c(-c2ccc(OC(F)(F)F)cc2)sc(N)c1C(=O)c1ccc(Cl)cc1 | 4.6 | 6.4 | 1 | 1 | 1 | 55 | 56
Cc1ccc(C(=O)c2c(N)sc(Br)c2CC(C)(C)C)cc1 | 4.3 | 6.4 | 1 | 1 | 1 | 63 | 61
CC(C)(C)Cc1c(Br)sc(N)c1C(=O)c1ccc(Cl)c(Cl)c1 | 4 | 4.5 | 1 | 1 | 1 | 40 | 42
CC(C)(C)Cc1c(-c2ccccc2)sc(N)c1C(=O)c1ccc(Cl)cc1Cl | 4.4 | 6.8 | 1 | 1 | 1 | 55 | 52
COCCOc1ccc(-c2sc(N)c(C(=O)c3ccc(Cl)cc3)c2CC(C)(C)C)cc1 | 3.3 | 5.5 | 1 | 1 | 1 | 55 | 53
COc1cccc(-c2sc(N)c(C(=O)c3ccc(Cl)cc3)c2CC(C)(C)C)c1 | 5.8 | 6.3 | 1 | 2 | 1 | 57 | 55
CC(C)(C)Cc1c(Br)sc(N)c1C(=O)c1cccc(C(F)(F)F)c1 | 3 | 4.4 | 4 | 1 | 1 | 50 | 49
CC(C)(C)Cc1c(-c2ccccc2)sc(N)c1C(=O)c1cccc(Cl)c1 | 3.1 | 6.3 | 5 | 4 | 2 | 57 | 59
COc1ccc(-c2sc(N)c(C(=O)c3ccc(Cl)c(Cl)c3)c2CC(C)(C)C)cc1 | 4.3 | 6 | 1 | 1 | 1 | 52 | 54
Cc1ccc(C(=O)c2c(N)sc(-c3ccccc3)c2CC(C)(C)C)cc1 | 5 | 6.7 | 1 | 6 | 1 | 61 | 62
CC(C)(C)Cc1c(/C=C/c2ccc(Cl)cc2)sc(N)c1C(=O)c1ccc(Cl)cc1 | 2.8 | 4.8 | 11 | 1 | 1 | 53 | 51
Nc1sc(-c2ccccc2)c(-c2ccccc2)c1C(=O)c1ccc(Cl)cc1 | 1.7 | 2.1 | 1 | 6 | 1 | 26 | 24
CC(C)(C)Cc1c(Br)sc(N)c1C(=O)c1cccc(Cl)c1 | 2.4 | 3.6 | 1 | 1 | 1 | 48 | 45
CC(C)(C)Cc1c(-c2ccccc2)sc(N)c1C(=O)c1cccc(C(F)(F)F)c1 | 3.6 | 4 | 1 | 1 | 1 | 39 | 38

Now from value to compound:

fold change (FC) [1] | fold change (FC) [2] | inhibition [3] [%] | inhibition [4] [%] | inhibition [5] [%] | inhibition [6] [%] | inhibition [7] [%] | Structure (SMILES)
2.8 | 4 | 6 | 1 | 1 | 46 | 42 | CC(C)(C)Cc1c(-c2ccncc2)sc(N)c1C(=O)c1ccc(Cl)cc1
2.7 | 4.1 | 1 | 1 | 1 | 49 | 47 | Cc1ccccc1-c1sc(N)c(C(=O)c2ccc(Cl)cc2)c1CC(C)(C)C
3.5 | 5.1 | 1 | 1 | 1 | 47 | 49 | CC(C)(C)Cc1c(-c2ccco2)sc(N)c1C(=O)c1ccc(Cl)cc1
2 | 3.3 | 1 | 1 | 1 | 35 | 38 | Cc1ccc(C(=O)c2c(CC(C)(C)C)csc2N)cc1
1.6 | 1.4 | 1 | 1 | 1 | 21 | 16 | Cc1sc(N)c(C(=O)c2ccc(Cl)cc2)c1-c1ccccc1
3.9 | 6.2 | 1 | 2 | 1 | 62 | 58 | CC(C)(C)Cc1c(-c2cccs2)sc(N)c1C(=O)c1ccc(Cl)cc1
4.8 | 6.9 | 1 | 1 | 1 | 53 | 51 | CC(C)(C)Cc1c(-c2ccccc2)sc(N)c1C(=O)c1ccc(Cl)cc1
4.5 | 6.8 | 1 | 2 | 1 | 50 | 48 | CC(C)(C)Cc1c(Br)sc(N)c1C(=O)c1ccc(Cl)cc1
4.9 | 6.1 | 1 | 3 | 1 | 63 | 60 | CC(C)(C)Cc1c(-c2cccc(F)c2F)sc(N)c1C(=O)c1ccc(Cl)cc1
6 | 6.4 | 1 | 1 | 1 | 58 | 57 | Cc1ccc(-c2sc(N)c(C(=O)c3ccc(Cl)cc3)c2CC(C)(C)C)cc1
1.6 | 1.5 | 1 | 1 | 1 | 18 | 16 | Cc1csc(N)c1C(=O)c1ccc(Cl)cc1
3.1 | 5.6 | 1 | 1 | 1 | 56 | 55 | CC(C)(C)Cc1c(-c2ccoc2)sc(N)c1C(=O)c1ccc(Cl)cc1
